Experimental findings from ChEMBL document CHEMBL1139798, “Synthesis of chlorogenic acid derivatives with promising antifungal activity” (Bioorg Med Chem, 2007) are described below.

Data set [1] is described as follows: Lethality in brine shrimp at 100 ug/ml. Type of data set: organism-based. The note with it: artemia, in vivo; read-out: Activity.
For the next data set, the system named is Candida albicans. The experiment in a line: Antifungal activity against Candida albicans ATCC 90028 after 18 to 24 hrs. It is filed as functional. In a few lines: (§1)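 Broth dilution following NCCLS guidelines. Final compound concentrations ran from 0.12 to 64. MIC was taken as the lowest concentration giving 80% inhibition of growth relative to the drug-free control.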

A further data set concerns Cryptococcus neoformans. Nature of the data set: Antifungal activity against Cryptococcus neoformans ATCC 32045 after 48 to 72 hrs. Type of data set: functional. In a few lines: as §1
The subject of another data set is Aspergillus fumigatus. The experiment in a line: Antifungal activity against Aspergillus fumigatus ATCC 13073 after 48 hrs. Type of data set: functional. The conditions noted are these: ATCC 13073, 48 h. In a few lines: as §1
The test system of a further data set is Pichia kudriavzevii. The experiment in a line: Antifungal activity against Candida krusei ATCC 6258. It is filed as functional.

In brackets after ≈: the same amount, converted by molar mass. A value given as a limit tells only on which side of the number the result lay.

For `CCCCCCCCOc1ccc(NC(=O)C(CC(=O)O)NC(=O)[C@]2(O)C[C@@H](O)[C@@H](O)[C@H](OC(=O)/C=C/c3ccc(O)c(O)c3)C2)cc1` (stereo not given in full), the mortality at 100 ug/ml in data set [1] was found to be 6.3%. Besides, the MIC in the data set on Candida albicans was 64 µg/mL (≈ 95.1 µM); in the data set on Cryptococcus neoformans, 16 µg/mL (≈ 23.8 µM); in the data set with Aspergillus fumigatus, greater than 64 µg/mL.
On to `C[C@@H]1[C@H](O)[C@@H](C)/C=C/C=C/C=C/C=C/C=C/C=C/C=C/[C@H](O[C@@H]2O[C@H](C)[C@@H](O)[C@H](N)[C@@H]2O)C[C@@H]2O[C@](O)(C[C@@H](O)C[C@@H](O)[C@H](O)CC[C@@H](O)C[C@@H](O)CC(=O)O[C@H]1C)C[C@H](O)[C@H]2C(=O)O` [AMPHOTERICIN B], for which the MIC in the data set on Candida albicans is 0.5 µg/mL (≈ 0.541 µM).
Regarding `CCCCCCCCOc1ccc(NC(=O)C(CC(=O)OC(C)(C)C)NC(=O)[C@@]2(O)C[C@@H](OC(=O)/C=C/c3ccc(O)c(O)c3)[C@@H]3OC(C)(C)O[C@@H]3C2)cc1` (stereo not given in full), the mortality at 100 ug/ml in data set [1] is 56.2%. For the same compound, the MIC against Candida albicans was greater than 64 µg/mL; in the data set with Cryptococcus neoformans, 2 µg/mL (≈ 2.6 µM); against Aspergillus fumigatus, greater than 64 µg/mL.
Regarding `CCCCCCCCOc1ccc(NC(=O)C(NC(=O)[C@]2(O)C[C@@H](O)[C@@H](O)[C@H](OC(=O)/C=C/c3ccc(O)c(O)c3)C2)C(C)OC(C)(C)C)cc1` (stereo not given in full), the MIC was 2 µg/mL (≈ 2.8 µM) in the data set on Pichia kudriavzevii, 2 µg/mL (≈ 2.8 µM) against Candida albicans, 1 µg/mL (≈ 1.4 µM) against Cryptococcus neoformans and greater than 64 µg/mL with Aspergillus fumigatus. In addition, the mortality at 100 ug/ml in data set [1] came out at 50%.
On to `CCCCCCCCOc1ccc(NC(=O)[C@]2(O)C[C@@H](O)[C@@H](O)[C@H](OC(=O)/C=C/c3ccc(O)c(O)c3)C2)cc1`, for which the mortality at 100 ug/ml in data set [1] stood at 50%. The MIC was 8 µg/mL (≈ 14.3 µM) in the data set with Candida albicans, 2 µg/mL (≈ 3.59 µM) in the data set with Cryptococcus neoformans and greater than 64 µg/mL in the data set with Aspergillus fumigatus.
On the same counts, the results for `CCCCCCCCOc1ccc(NC(=O)C(CC(=O)OC(C)(C)C)NC(=O)[C@]2(O)C[C@@H](O)[C@@H](O)[C@H](OC(=O)/C=C/c3ccc(O)c(O)c3)C2)cc1` (stereo not given in full) are 37.5%, 2 µg/mL (≈ 2.74 µM), 2 µg/mL (≈ 2.74 µM) and greater than 64 µg/mL.
Consider `CCCCCCCCOc1ccc(NC(=O)C(CCCN)NC(=O)[C@]2(O)C[C@@H](O)[C@@H](O)[C@H](OC(=O)CCc3ccc(O)c(O)c3)C2)cc1` (stereo not given in full), for which the mortality at 100 ug/ml in data set [1] was 10.5%. Moreover, the minimal inhibitory concentration (MIC) with Candida albicans was found to be 16 µg/mL (≈ 23.7 µM); against Cryptococcus neoformans, 8 µg/mL (≈ 11.9 µM); against Aspergillus fumigatus, 64 µg/mL (≈ 95 µM).
As for `CCCCCCCCOc1ccc(NC(=O)C(COC(C)(C)C)NC(=O)[C@]2(O)C[C@@H](O)[C@@H](O)[C@H](OC(=O)/C=C/c3ccc(O)c(O)c3)C2)cc1` (stereo not given in full), the mortality at 100 ug/ml in data set [1] stood at 31.1%. Also, the MIC is 4 µg/mL (≈ 5.71 µM) with Candida albicans, 2 µg/mL (≈ 2.85 µM) against Cryptococcus neoformans and greater than 64 µg/mL against Aspergillus fumigatus.
For `CCCCCCCCOc1ccc(NC(=O)C(NC(=O)[C@@]2(O)C[C@@H](OC(=O)/C=C/c3ccc(O)c(O)c3)[C@@H]3OC(C)(C)O[C@@H]3C2)C(C)OC(C)(C)C)cc1` (stereo not given in full) the same measures were 6.2%, 32 µg/mL (≈ 42.4 µM), 4 µg/mL (≈ 5.3 µM) and greater than 64 µg/mL.
In the case of `OC(Cn1cncn1)(Cn1cncn1)c1ccc(F)cc1F` [FLUCONAZOLE], the MIC against Candida albicans is 0.25 µg/mL (≈ 0.816 µM); in the data set on Cryptococcus neoformans, 0.5 µg/mL (≈ 1.63 µM); in the data set with Aspergillus fumigatus, greater than 64 µg/mL.
As to `O=C(/C=C/c1ccc(O)c(O)c1)O[C@@H]1C[C@](O)(C(=O)O)C[C@@H](O)[C@H]1O` [CHLOROGENIC ACID], the MIC against Pichia kudriavzevii and in the data set on Candida albicans was greater than 64 µg/mL throughout. In data set [1], the mortality at 100 ug/ml stood at 100%.
Turning to `CCCCCCCCOc1ccc(NC(=O)C(NC(=O)[C@]2(O)C[C@@H](O)[C@@H](O)[C@H](OC(=O)/C=C/c3ccc(O)c(O)c3)C2)C(C)O)cc1` (stereo not given in full), the MIC is 2 µg/mL (≈ 3.04 µM) in the data set with Pichia kudriavzevii, 8 µg/mL (≈ 12.1 µM) against Candida albicans, 2 µg/mL (≈ 3.04 µM) in the data set on Cryptococcus neoformans and greater than 64 µg/mL in the data set with Aspergillus fumigatus. Besides, the mortality at 100 ug/ml in data set [1] came to 12.5%.
`CCCCCCCCOc1ccc(NC(=O)C(CCCNC(=O)OC(C)(C)C)NC(=O)[C@]2(O)C[C@@H](O)[C@@H](O)[C@H](OC(=O)/C=C/c3ccc(O)cc3)C2)cc1` (stereo not given in full): in data set [1], the mortality at 100 ug/ml was determined as 31.6%. In addition, the MIC against Candida albicans, with Cryptococcus neoformans and against Aspergillus fumigatus was greater than 64 µg/mL each time.
Consider `CCCCCCCCOc1ccc(NC(=O)[C@@]2(O)C[C@@H](OC(=O)/C=C/c3ccc(O)c(O)c3)[C@@H]3OC(C)(C)O[C@@H]3C2)cc1`, for which the mortality at 100 ug/ml in data set [1] came to 100%. The minimum inhibitory concentration (MIC) was 16 µg/mL (≈ 26.8 µM) in the data set with Candida albicans, 2 µg/mL (≈ 3.35 µM) with Cryptococcus neoformans and greater than 64 µg/mL in the data set on Aspergillus fumigatus.
`CCCCCCCCOc1ccc(NC(=O)C(CCCN)NC(=O)[C@]2(O)C[C@@H](O)[C@@H](O)[C@H](OC(=O)/C=C/c3ccc(O)cc3)C2)cc1` (stereo not given in full): the mortality at 100 ug/ml in data set [1] came to 100%. Also, the MIC against Candida albicans worked out at 8 µg/mL (≈ 12.2 µM); against Cryptococcus neoformans, 4 µg/mL (≈ 6.1 µM); against Aspergillus fumigatus it was 32 µg/mL (≈ 48.8 µM).
For `CCCCCCCCOc1ccc(NC(=O)C(CCCN)NC(=O)[C@]2(O)C[C@@H](O)[C@@H](O)[C@H](OC(=O)/C=C/c3ccc(O)c(O)c3)C2)cc1` (stereo not given in full) the same measures were 37.5%, 4 µg/mL (≈ 5.95 µM), 1 µg/mL (≈ 1.49 µM) and 16 µg/mL (≈ 23.8 µM).
Regarding `CCCCCCCCOc1ccc(NC(=O)C(CCCNC(=O)OC(C)(C)C)NC(=O)[C@]2(O)C[C@@H](O)[C@@H](O)[C@H](OC(=O)CCc3ccc(O)c(O)c3)C2)cc1` (stereo not given in full), the mortality at 100 ug/ml in data set [1] came to 21.1%. Moreover, the MIC in the data set with Candida albicans is greater than 64 µg/mL; in the data set on Cryptococcus neoformans, 4 µg/mL (≈ 5.17 µM); against Aspergillus fumigatus, greater than 64 µg/mL.
For the compound `CCCCCCCCOc1ccc(NC(=O)C(CCCNC(=O)OC(C)(C)C)NC(=O)[C@]2(O)C[C@@H](O)[C@@H](O)[C@H](OC(=O)/C=C/c3ccc(O)c(O)c3)C2)cc1` (stereo not given in full), the mortality at 100 ug/ml in data set [1] worked out at 25%. Besides, the MIC in the data set on Candida albicans was 2 µg/mL (≈ 2.59 µM); in the data set with Cryptococcus neoformans it was 1 µg/mL (≈ 1.3 µM); in the data set with Aspergillus fumigatus, greater than 64 µg/mL.
On the same counts, the results for `CCCCCCCCOc1ccc(NC(=O)C(CCCNC(=O)OC(C)(C)C)NC(=O)[C@@]2(O)C[C@@H](OC(=O)/C=C/c3ccc(O)cc3)[C@@H]3OC(C)(C)O[C@@H]3C2)cc1` (stereo not given in full) are 0%, greater than 64 µg/mL, greater than 64 µg/mL and greater than 64 µg/mL.
On the same counts, the results for `CCCCCCCCOc1ccc(NC(=O)C(CO)NC(=O)[C@]2(O)C[C@@H](O)[C@@H](O)[C@H](OC(=O)/C=C/c3ccc(O)c(O)c3)C2)cc1` (stereo not given in full) are 18.8%, greater than 64 µg/mL, 4 µg/mL (≈ 6.2 µM) and greater than 64 µg/mL.
As for `CCCCCCCCOc1ccc(NC(=O)C(CCCNC(=O)OC(C)(C)C)NC(=O)[C@@]2(O)C[C@@H](OC(=O)/C=C/c3ccc(O)c(O)c3)[C@@H]3OC(C)(C)O[C@@H]3C2)cc1` (stereo not given in full), the mortality at 100 ug/ml in data set [1] stood at 12.5%. The MIC is greater than 64 µg/mL with Candida albicans, 2 µg/mL (≈ 2.46 µM) with Cryptococcus neoformans and greater than 64 µg/mL in the data set with Aspergillus fumigatus.
`CCCCCCCCOc1ccc(NC(=O)C(COC(C)(C)C)NC(=O)[C@@]2(O)C[C@@H](OC(=O)/C=C/c3ccc(O)c(O)c3)[C@@H]3OC(C)(C)O[C@@H]3C2)cc1` (stereo not given in full): in data set [1], the mortality at 100 ug/ml was 31.3%. Also, the MIC in the data set on Candida albicans is 32 µg/mL (≈ 43.2 µM); against Cryptococcus neoformans it was 2 µg/mL (≈ 2.7 µM); with Aspergillus fumigatus, greater than 64 µg/mL.

As usually defined, the MIC is the lowest concentration found to suppress growth.
